Data taken from ChEMBL document CHEMBL1130283, “Synthesis and structure-activity relationships of nonaromatic taxoids: effects of alkyl and alkenyl ester groups on cytotoxicity” (J Med Chem, 1997).

Columns and labels:
Format in all cases: functional, cell-based
[1] = system: A121; assay: Inhibition of the growth against human Ovarian Carcinoma (A121) cell line after 72 hr exposure; conditions: A121, 72 h
Outline: (§1)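 SRB assay. Cells were seeded at 400/well, allowed to attach overnight, and grown in RPMI-1640 with 5% FBS and 5% Nu serum. Compounds were dissolved in DMSO, diluted in medium and applied to triplicate wells for 72 h. Cells were fixed with cold 50% TCA (1 h, 4 °C), stained with 0.4% SRB for 5 min, rinsed with 0.1% acetic acid and solubilized in 10 mM Tris pH 10.5. OD was read at 570 nm. IC50 came from a weighted sigmoid-Emax nonlinear fit.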

[2] = system: MCF7; assay: Inhibition of the growth against human mammary carcinoma (MCF-7) cell line after 72 hr exposure; conditions: MCF7, 72 h; outline: as §1
[3] = system: A549; assay: Inhibition of the growth against human non-small-lung carcinoma (A549) cell line after 72 hr exposure; conditions: A549, 72 h
[4] = system: HT-29; assay: Inhibition of the growth against human Colon Carcinoma (HT-29) cell line after 72 hr exposure; conditions: HT-29, 72 h; outline: as §1
[5] = system: MCF7R; assay: Inhibition of the growth against human mammary carcinoma 180 fold resistant to doxorubicin (MCF-7-R) cell line after 72 hr exposure

Structure (SMILES)	IC50 [2] [µM]	IC50 [3] [µM]	IC50 [4] [µM]	IC50 [5] [µM]	IC50 [1] [µM]
CC(=O)OC1C(=O)C2(C)C(O)CC3OCC3(OC(C)=O)C2C(OC(=O)C2CCCCC2)C2(O)CC(OC(=O)C(O)C(C=C(C)C)NC(=O)OC(C)(C)C)C(C)=C1C2(C)C (stereo not given)	0.0005	0.0013	0.0017	0.026	0.0015
CC(=O)OC1C(=O)C2(C)C(O)CC3OCC3(OC(C)=O)C2C(OC(=O)C=C(C)C)C2(O)CC(OC(=O)C(O)C(NC(=O)OC(C)(C)C)c3ccccc3)C(C)=C1C2(C)C (stereo not given)	0.0011	0.0029	0.0035	0.14	0.0027
C/C=C/C(NC(=O)OC(C)(C)C)C(O)C(=O)OC1CC2(O)C(OC(=O)C3CCCCC3)C3C4(OC(C)=O)COC4CC(O)C3(C)C(=O)C(OC(C)=O)C(=C1C)C2(C)C (stereo not given)	0.0032	0.012	0.0085	0.446	0.0066
CC(=O)OC1C(=O)C2(C)C(O)CC3OCC3(OC(C)=O)C2C(OC(=O)C2CCCCC2)C2(O)CC(OC(=O)C(O)C(CC(C)C)NC(=O)OC(C)(C)C)C(C)=C1C2(C)C (stereo not given)	0.0018	0.0077	0.0056	0.057	0.0032
CC(=O)O[C@H]1C(=O)[C@@]2(C)[C@H]([C@H](OC(=O)c3ccccc3)[C@]3(O)C[C@H](OC(=O)[C@H](O)[C@H](C=C(C)C)NC(=O)OC(C)(C)C)C(C)=C1C3(C)C)[C@]1(OC(C)=O)CO[C@@H]1C[C@@H]2O	0.0006	0.0003	0.0006	0.012	0.0005
CC(=O)OC1C(=O)C2(C)C(O)CC3OCC3(OC(C)=O)C2C(OC(=O)C2CCCCC2)C2(O)CC(OC(=O)C(O)C(NC(=O)OC(C)(C)C)c3ccccc3)C(C)=C1C2(C)C (stereo not given)	0.0018	0.0057	0.0056	0.412	0.0048
CC(=O)OC1C(=O)C2(C)C(O)CC3OCC3(OC(C)=O)C2C(OC(=O)C2CCCCC2)C2(O)CC(OC(=O)C(O)C(NC(=O)OC(C)(C)C)C3CCCCC3)C(C)=C1C2(C)C (stereo not given)	0.01	0.049	0.059	0.591	0.043

Now from value to compound, other results behind:

IC50 [2] [µM]	IC50 [3] [µM]	IC50 [4] [µM]	IC50 [5] [µM]	Structure (SMILES)	IC50 [1] [µM]
0.084	0.03	0.089	> 1	CC(=O)OC1C(=O)C2(C)C(O)CC3OCC3(OC(C)=O)C2C(OC(=O)C=C(C)C)C2(O)CC(OC(=O)C(O)C(CC(C)C)NC(=O)OC(C)(C)C)C(C)=C1C2(C)C (stereo not given)	0.054
0.043	0.047	0.052	1.08	CC(=O)OC1C(=O)C2(C)C(O)CC3OCC3(OC(C)=O)C2C(OC(=O)CC(C)C)C2(O)CC(OC(=O)C(O)C(CC(C)C)NC(=O)OC(C)(C)C)C(C)=C1C2(C)C (stereo not given)	0.055
0.011	0.014	0.016	0.589	CC(=O)OC1C(=O)C2(C)C(O)CC3OCC3(OC(C)=O)C2C(OC(=O)CC(C)C)C2(O)CC(OC(=O)C(O)C(C=C(C)C)NC(=O)OC(C)(C)C)C(C)=C1C2(C)C (stereo not given)	0.017
0.0005	0.0009	0.0014	0.038	CC(=O)OC1C(=O)C2(C)C(O)CC3OCC3(OC(C)=O)C2C(OC(=O)C=C(C)C)C2(O)CC(OC(=O)C(O)C(C=C(C)C)NC(=O)OC(C)(C)C)C(C)=C1C2(C)C (stereo not given)	0.0009
